Measurements taken from article PMC8926038 (Multiple sclerosis and related disorders, 2022).
Structures can show the parent of a compound that is named as a salt.

Tests used:
[1] = tested on: C3 secretion from inflammation-induced astrocytes; assay: C3 secretion; type: cell-based, human
Outline: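 Primary human cortical astrocytes on PLL-coated plates; after 24 h, medium replaced with 50% v/v supernatant from resting or LPS (100 ng/ml) plus CD3/CD28 bead-stimulated PBMC, with test compound or matched DMSO. Screen run twice at single concentrations; titrations at 0–1000 nM (n = 3), IC50 from best-fit curves. Supernatant C3 by ELISA at 24 h, reported as % of stimulated DMSO after unstimulated subtraction.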

astrocytes = settings: in vitro pre-treatment, 25 μM, stimulation with IL1β; ref Galloway et al., 2017; cited from earlier work
[2] = doses over 400 mg/day; ref Utili et al., 1977; cited from earlier work
[3] = tested on: secretome of inflammation-induced astrocytes; type: cell-based, human; settings: SOMAscan, n = 1; for secretion of "toxic astrocyte signature" biomarkers: normalized toxic vs resting astrocytes index
[4] = tested on: human induced pluripotent stem cells (iPSCs)-differentiated astrocytes; settings: pretreatment, in the presence of inflammatory stimuli; ref Colombo et al., 2020; cited from earlier work
[5] = inflammation-induced astrocytes

COC(=O)/C=C/C(=O)OC [DMF, dimethyl fumarate]
C3 secretion by astrocytes ([1]; library screen at 100 nM): not at 100 nM
C3 secretion by astrocytes ([1]; library screen at 10 μM): inhibited
secretion of proinflammatory cytokines and oxidative stress (astrocytes): reduced

O=C1CN(/N=C/c2ccc(-c3ccc([N+](=O)[O-])cc3)o2)C(O)=N1 [Dantrolene]
inhibition of secretion of C3 ([1]; drug library screen): 77.7%
hepatotoxicity [2]: serious hepatotoxicity

CC(C)c1cc(-c2n[nH]c(=O)n2-c2ccc3c(ccn3C)c2)c(O)cc1O [Ganetespib]
secretion of proteins from astrocytes not activated by inflammatory stimuli [3]: inhibited
secretion of "toxic astrocyte signature" biomarkers [3]: strongly reduced secretion of all biomarkers

CO[C@H]1C[C@@H]2CC[C@@H](C)[C@@](O)(O2)C(=O)C(=O)N2CCCC[C@H]2C(=O)O[C@H]([C@H](C)C[C@@H]2CC[C@@H](O)[C@H](OC)C2)CC(=O)[C@H](C)/C=C(\C)[C@@H](O)[C@@H](OC)C(=O)[C@H](C)C[C@H](C)/C=C/C=C/C=C/1C [Rapamycin]
secretion of "toxic astrocyte signature" biomarkers [3]: did not have potent effect on secretion of most
secretion of CCL20, TNFAIP6 and CFB [3, 5]: elevated
secretion of CCL20 and CCL8 [3, 5]: increased
secretion of SERPINA3 [3, 5]: failed to inhibit

CCCCCCCCc1ccc(CCC(N)(CO)CO)cc1 [fingolimod]
secretion of proinflammatory cytokines [4]: reduced

CCc1cc(/C(C)=N/OCc2ccc(C3CCCCC3)c(C(F)(F)F)c2)ccc1CN1CC(C(=O)O)C1 [siponimod]
secretion of proinflammatory cytokines [4]: reduced
